In ChEMBL document CHEMBL1687785, “ampG gene of Pseudomonas aeruginosa and its role in β-lactamase expression” (2010):
In brackets after ≈: the same amount, converted by molar mass.

Columns and labels:
Format in all cases: functional
Escherichia coli [1] = assay: Antimicrobial activity against tetracycline resistant Escherichia coli SNO301-1 harboring pEC1C carrying ampC, ampR from Enterobacter cloacae after 16 to 20 hrs by broth microdilution method
Procedure, shortened: (§1)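 CLSI broth microdilution: serial 2-fold β-lactam dilutions in Mueller-Hinton broth, inoculum about 10^4 cells from starter cultures at OD600 0.5; MIC read as lowest concentration preventing growth after 16 to 20 h at 37°C; triplicate determinations.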

Escherichia coli [2] = assay: Antimicrobial activity against kanamycin resistant Escherichia coli SNO301-1 harboring pEC1C carrying ampC, ampR from Enterobacter cloacae after 16 to 20 hrs by broth microdilution method; procedure, shortened: as §1
Pseudomonas aeruginosa [3] = assay: Antimicrobial activity against ampG deficient Pseudomonas aeruginosa PAK after 16 to 20 hrs by broth microdilution method in presence of 120 uM carbonyl cyanide m-chlorophenyl-hydrazone
Procedure, shortened: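 CLSI broth microdilution in Mueller-Hinton broth with serial antibiotic dilutions. CCCP was added from a 10 mM DMSO stock to 120 μM final, then the bacterial culture was added as inoculum (about 10^4 cells from OD600 0.5 starter cultures). MIC was the lowest concentration preventing growth after 16 to 20 h at 37°C, run in triplicate.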

Pseudomonas aeruginosa [4] = assay: Antimicrobial activity against Pseudomonas aeruginosa isolate 1 obtained from cystic fibrosis patients after 16 to 20 hrs by broth microdilution method in presence of 120 uM carbonyl cyanide m-chlorophenyl-hydrazone
Procedure, shortened: (§2)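 CLSI broth microdilution in Mueller-Hinton broth with CCCP added from a 10 mM DMSO stock to 120 μM final, alongside 2-fold serial antibiotic dilutions. Inoculum from starter cultures grown to OD600 0.5. MIC is the lowest concentration preventing growth after 16-20 h at 37°C. Triplicate.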

Pseudomonas aeruginosa [5] = assay: Antimicrobial activity against Pseudomonas aeruginosa isolate 5 obtained from cystic fibrosis patients after 16 to 20 hrs by broth microdilution method
Procedure, shortened: (§3)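 CLSI broth microdilution in Mueller-Hinton broth, serial 2-fold antibiotic dilutions. Inoculum about 10^4 cells per well, taken from starter cultures grown to OD600 0.5. MIC was the lowest antibiotic concentration preventing growth after 16 to 20 h at 37°C. Each MIC was determined in triplicate.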

Pseudomonas aeruginosa [6] = assay: Antimicrobial activity against Pseudomonas aeruginosa isolate 9 obtained from cystic fibrosis patients after 16 to 20 hrs by broth microdilution method; procedure, shortened: as §3
Pseudomonas aeruginosa [7] = assay: Antimicrobial activity against Pseudomonas aeruginosa isolate 14 obtained from cystic fibrosis patients after 16 to 20 hrs by broth microdilution method
Procedure, shortened: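 CLSI broth microdilution: 2-fold serial antibiotic dilutions in Mueller-Hinton broth, inoculated with about 10^4 cells per 100 μl from starter cultures grown to OD600 0.5. MIC is the lowest concentration preventing growth after 16-20 h at 37°C. Triplicate.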

Pseudomonas aeruginosa [8] = assay: Antimicrobial activity against Pseudomonas aeruginosa isolate 15 obtained from cystic fibrosis patients after 16 to 20 hrs by broth microdilution method in presence of 120 uM carbonyl cyanide m-chlorophenyl-hydrazone; procedure, shortened: as §2

`CC1(C)S[C@@H]2[C@H](NC(=O)[C@H](N)c3ccccc3)C(=O)N2[C@H]1C(=O)O` [AMPICILLIN] showed an MIC (Escherichia coli [1]) of 16 µg/mL (≈ 45.8 µM), an MIC (Escherichia coli [2]) of 1020 µg/mL (≈ 2930 µM) and an MIC (Pseudomonas aeruginosa [3]) of 32 µg/mL. The MIC (Pseudomonas aeruginosa [4]) was 512 µg/mL, the MIC (Pseudomonas aeruginosa [5]) was 512 µg/mL (≈ 1470 µM) and the MIC (Pseudomonas aeruginosa [6]) was 512 µg/mL (≈ 1470 µM). For the same compound, the MIC (Pseudomonas aeruginosa [7]) was 512 µg/mL (≈ 1470 µM) and the MIC (Pseudomonas aeruginosa [8]) was 8 µg/mL.
